Results from ChEMBL document CHEMBL3867455, “Accelerating the discovery of antibacterial compounds using pathway-directed whole cell screening” (Bioorg Med Chem, 2016).
Numbering of substitutions follows the chain as printed. Values after ≈ are worked out from the molar mass of the structure shown. Active and inactive are the calls of the source. The rule behind the calls is not given here.

Experiments:
Staphylococcus aureus [1] = test: Inhibition of DltB in ltaS-deficient Staphylococcus aureus SEJ1 at 5 ug/ml after 16 to 18 hrs
Method in brief: (§1)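 S. aureus overnight cultures (Newman WT, Newman ΔtarO, SEJ1 ΔltaS, RN4220 ΔypfP) diluted 1:100 in TSB and grown to OD600 ~1. Cultures were normalized to OD600 1 and diluted 1:1000. A DMSO compound dilution series was added to give final 0–32 µg/mL. Plates were incubated at 30°C for 16–18 h, then growth was read as OD600.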

[2] = tested on: Staphylococcus aureus subsp. aureus RN4220; test: Inhibition of DltB in ypfP-deficient Staphylococcus aureus RN4220 at 5 ug/ml after 16 to 18 hrs; method in brief: as §1
[3] = tested on: Staphylococcus aureus subsp. aureus USA300; test: Inhibition of DltB tn::1050 mutant in Staphylococcus aureus USA300 JE2 at 5 ug/ml after 16 to 18 hrs
[4] = tested on: T1, Teichoic acid D-alanyltransferase (Staphylococcus aureus), Q53662 [A355E]; test: Inhibition of DltB A355E mutant in Staphylococcus aureus Newman up to 32 ug/ml after 16 to 18 hrs by spectrophotometric analysis; details: Staphylococcus aureus subsp. aureus str. Newman
T1 sequence (whole entry): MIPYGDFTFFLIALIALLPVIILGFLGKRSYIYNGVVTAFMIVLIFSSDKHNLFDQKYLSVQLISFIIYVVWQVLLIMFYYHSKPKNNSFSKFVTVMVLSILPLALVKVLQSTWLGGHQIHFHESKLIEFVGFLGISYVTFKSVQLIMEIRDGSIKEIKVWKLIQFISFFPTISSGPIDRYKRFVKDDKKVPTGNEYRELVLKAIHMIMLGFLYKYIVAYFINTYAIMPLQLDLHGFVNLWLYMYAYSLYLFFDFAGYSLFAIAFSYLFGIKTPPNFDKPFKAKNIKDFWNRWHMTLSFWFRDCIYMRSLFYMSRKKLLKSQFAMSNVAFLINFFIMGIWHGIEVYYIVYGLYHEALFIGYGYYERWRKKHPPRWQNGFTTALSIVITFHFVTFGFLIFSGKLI
Method in brief: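 Broth-dilution MIC. Overnight cultures of the parent and the resistant mutants (selected in the […] background) were diluted 1:100 and grown in TSB at 30°C to OD600 ~1. They were then normalized to OD600 1 and diluted 1:1000. Compound series were made in DMSO, with 3 µL added to 147 µL of culture for a final 0–32 µg/mL. Plates were held 16–18 h at 30°C and OD600 was read.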

Staphylococcus aureus [5] = test: Antibacterial activity against wild type Staphylococcus aureus Newman at 5 ug/ml after 16 to 18 hrs; assay type: functional; method in brief: as §1
[6] = tested on: Staphylococcus aureus subsp. aureus str. Newman; test: Inhibition of DltB in Taro deficient Staphylococcus aureus Newman at 5 ug/ml after 16 to 18 hrs; method in brief: as §1
[7] = tested on: T2, Teichoic acid D-alanyltransferase (Staphylococcus aureus), Q53662 [S175T]; test: Inhibition of DltB S175T mutant in Staphylococcus aureus Newman up to 32 ug/ml after 16 to 18 hrs by spectrophotometric analysis; details: Staphylococcus aureus subsp. aureus str. Newman
T2 sequence (whole entry): T1 sequence (whole entry) with S175T, E355A

[8] = tested on: Staphylococcus aureus subsp. aureus USA300; test: Inhibition of DltB tn::1050 mutant in Staphylococcus aureus USA300 JE2 at 1 ug/ml after 16 to 18 hrs
[9] = tested on: Staphylococcus aureus subsp. aureus str. Newman; test: Inhibition of DltB in Staphylococcus aureus Newman assessed as suppression of 14C-D-Ala incorporation into LTA up to 16 ug/ml preincubated for 30 mins followed by 14C-D-Ala addition after 30 mins by PAGE autoradiography
Method in brief: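 S. aureus Newman overnight culture diluted 1:100 and grown in TSB at 30°C to OD600 0.6. Cells were resuspended in 0.25X TSB pH 6.0 with 200 µg/mL D-cycloserine and compound at 0–16 µg/mL (eight levels), then held 30 min at 30°C, 300 rpm. Cells were then resuspended in the same buffer with compound plus 14C-D-Ala for a further 30 min. Lysates were boiled in SDS buffer and run on 4–20% Tris-glycine PAGE, then autoradiographed for labelled LTA.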

[10] = Cytotoxicity against African green monkey Vero cells assessed cell viability at 5 uM relative to control; assay type: toxicity, cell-based; details: chlorocebus sabaeus, read-out: Activity
[11] = Cytotoxicity against African green monkey Vero cells assessed cell viability at 10 uM relative to control; assay type: toxicity, cell-based; details: chlorocebus sabaeus, read-out: Activity
[12] = Cytotoxicity against African green monkey Vero cells assessed cell viability at 2.5 uM relative to control; assay type: toxicity, cell-based; details: chlorocebus sabaeus, read-out: Activity
[13] = tested on: Staphylococcus aureus subsp. aureus str. Newman; test: Inhibition of DltB in Taro-deficient Staphylococcus aureus Newman at 1 ug/ml after 16 to 18 hrs; method in brief: as §1
[14] = Cytotoxicity against African green monkey Vero cells assessed cell viability at 1.3 uM relative to control; assay type: toxicity, cell-based; details: chlorocebus sabaeus, read-out: Activity
[15] = tested on: Staphylococcus aureus subsp. aureus RN4220; test: Inhibition of DltB in ypfP-deficient Staphylococcus aureus RN4220 at 1 ug/ml after 16 to 18 hrs; method in brief: as §1
Staphylococcus aureus [16] = test: Inhibition of DltB in ltaS-deficient Staphylococcus aureus SEJ1 at 1 ug/ml after 16 to 18 hrs; method in brief: as §1

| Structure (SMILES) | inhibition (Staphylococcus aureus [1]) | inhibition [2] | inhibition [3] | MIC [4] [mg/L] | Activity (Staphylococcus aureus [5]) | inhibition [6] | MIC [7] [mg/L] | inhibition [8] | inhibition [9] | viability at 5 µM [10] [%] | viability at 10 µM [11] [%] | viability at 2.5 µM [12] [%] | inhibition [13] | viability at 1.3 µM [14] [%] | inhibition [15] | inhibition (Staphylococcus aureus [16]) |
| --- | --- | --- | --- | --- | --- | --- | --- | --- | --- | --- | --- | --- | --- | --- | --- | --- |
| COc1cc(NS(C)(=O)=O)ccc1Nc1c2ccccc2nc2ccccc12 | Active | Active | Active | 2 (≈ 5.08 µM) | Active | Active | > 32 |  |  |  |  |  |  |  |  |  |
| COc1ccc(-c2csc(NC(=O)/C=C/c3cccs3)n2)c(OC)c1 |  |  |  | > 32 |  |  | 0.5 (≈ 1.34 µM) | Active | Active | 106 | 106 | 106 | Active | 106 | Active | Active |
